# Compound activity deposited in PubChem by several laboratories.
# PHOSPHO1 block: PHOSPHO1 (human) inhibition; recombinant PHOSPHO1, absorbance phosphatase assay; actives 1.1% (n = 290,000); inhibition, % at 13.3 µM; AID 1565; in the data active = inhibition above about 60%
# Target sequence (Q8TCT1 whole entry, looked up): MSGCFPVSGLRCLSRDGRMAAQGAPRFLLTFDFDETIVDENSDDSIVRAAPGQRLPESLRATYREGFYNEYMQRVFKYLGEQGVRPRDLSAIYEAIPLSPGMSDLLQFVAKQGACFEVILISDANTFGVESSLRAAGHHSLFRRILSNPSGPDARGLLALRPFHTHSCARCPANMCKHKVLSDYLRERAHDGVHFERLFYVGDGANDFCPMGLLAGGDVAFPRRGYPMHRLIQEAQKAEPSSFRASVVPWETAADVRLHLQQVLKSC
# HSF1 inh: HSF1 inhibition | NIH3T3-HGL HSE-luciferase, MG132-induced, luminescence 8 h; stronger effect = lower value | activity change, negative = inhibition, % at 7.5 µM (by protocol) | actives 0.77% (n = 300,000) | AID 2098;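 active = more than half of replicate wells show activity change below -50%, luminescence cut by over half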;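 also: luciferase reports HSF-1 transcriptional activity via heat shock element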
# HSF-1 act: increases HSF-1 driven luciferase reporter signal | NIH3T3-HGL HSF-1 luciferase reporter, MG132, 8 h; 100% = twice DMSO control signal | activation, % at 9 µM | actives 1.7% (n = 300,000) | AID 504408;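 active = mean replicate activation of at least 50% with a set share of replicates each reaching 50%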
# ALR H2O2 inh: blocks human ALR sulfhydryl oxidase activity; P55789; purified ALR, DTT oxidation, H2O2 HRP-luminol luminescence; inhibition, % (concentration not given with the values); actives 3.8% (n = 290,000); AID 485317;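 active = mean replicate inhibition above about 79%, with every replicate also reaching it, limit read from the data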
# Target sequence (P55789 whole entry, looked up): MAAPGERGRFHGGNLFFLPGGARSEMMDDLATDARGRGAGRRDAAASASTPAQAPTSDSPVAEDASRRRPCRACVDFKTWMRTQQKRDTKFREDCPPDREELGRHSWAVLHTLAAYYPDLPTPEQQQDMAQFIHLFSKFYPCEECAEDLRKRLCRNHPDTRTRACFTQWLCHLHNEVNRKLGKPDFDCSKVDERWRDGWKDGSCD
# AI-2 QS mod: Vibrio harveyi AI-2 quorum sensing modulation | Vibrio harveyi JMH597 AI-2 luminescence/OD600 ratio, 9 h; stronger effect = lower value; strain lacks LuxN and CqsS sensors; 0 = neutral-control median | activity change, % at 7.5 µM | actives 0.4% (n = 300,000) | AID 2094; in the data active = activity change below about -75%, passing the limit was not always enough;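 also: luminescence divided by OD600 gain over 9 h not by final OD600 alone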
# core dimer inh: blocks dimerization of HCV core protein; inhibition, % at 5 µM; actives 0.33% (n = 300,000); TR-FRET GST/Flag-core106 dimerization, 1536-well;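 active = inhibition above the mean of all tested compounds plus 3 SD, set per screening campaign, cut at about 45% in these data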
#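 assay system = GST-tagged and Flag-tagged HCV core protein residues 1-106 | controls = unlabelled core106 and no-GST-core106 wells | incubation = compound-protein-antibody incubation 4 h at 22.5 °C | probe or stimulus = Eu donor and XL665 acceptor anti-tag antibodies | read-out = % inhibition based on acceptor/donor emission ratio | signal = TR-FRET 671 and 617 nm emission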
# Hits are given with their value; - = inactive; ? = inconclusive; . = no result shown. Most compounds without a hit are left out; they make up all but 6.8% or so of the library.
SMILES,PHOSPHO1 block,HSF1 inh,HSF-1 act,ALR H2O2 inh,AI-2 QS mod,core dimer inh
Cc1ccc(C(=O)NCCSc2snnc2C)cc1,-,-,-,93.9,-,-
Cc1ccc(N2C(=O)N(CC(=O)NC(c3ccccc3)c3ccccc3)C(=O)C2C)cc1 (stereo not given),-,-,-,-,-,-
CCOCCCNC(=O)CN(c1cc([N+](=O)[O-])ccc1OC)S(C)(=O)=O,-,-,-,-,-,-
O=C(CSc1nnc(-c2ccc(Cl)cc2)n1Cc1ccco1)Nc1ccc2c(c1)OCCO2,-,-,-,-,-,-
Cc1ccc(N/N=C/c2cccnc2)cc1,-,-,-,100.7,-,-
Oc1c(I)cc(Cl)c2cccnc12,-,-,-,.,-107.8,-
COc1ccc(C(=O)NC(=C(Cl)Cl)S(=O)(=O)c2ccc(C)cc2)cc1,-,-,-,-,-,-
CCn1c(NC(=S)Nc2ccccc2)nc2ccccc21,-,-60,-,-,-,-
CCOC(=O)c1cnc(SCC(=O)Nc2cc(OC)cc(OC)c2)nc1N,-,-,-,-,-,-
COc1ccc(CC(=O)N2CCN(S(=O)(=O)c3cc(Cl)ccc3Cl)CC2)cc1,.,.,.,-,.,.
COc1ccc2[nH]cc(/C=N/NS(=O)(=O)c3ccc(C)cc3)c2c1,-,-,-,.,-,-
O=C(O)c1ccccc1Nc1ccc(OC(F)F)cc1,-,-,-,99.6,-,-
NC(=O)c1c(/N=C/c2cccnc2)sc2c1CCCC2,77,-,-,-,-,-
Cc1cc(=O)[nH]c(SCC(=O)Nc2nc(-c3ccccc3)cs2)n1,-,-,-,99,-,-
Cc1cc(NC(=O)CCCS(=O)(=O)c2nc(-c3cccs3)cc(C(F)(F)F)n2)no1,-,-,204.7,-,-,-
NC(=O)c1oc2ccccc2c1NC(=O)C1CCCCC1,-,-,-,96,-,-
CCNc1nc(NCC)n2c(SCC(=O)Nc3ccc(Br)cc3F)nnc2n1,.,-,-,98,-,-
CN(C)/C=N/c1nc(-c2ccc3ccccc3c2)cs1,-,-,-,-,-,-
c1ccc2cc(CSCc3nc4ccccc4[nH]3)ccc2c1,-,-,-,.,-,-
Cc1cc(F)ccc1S(=O)(=O)Nc1ccccc1C(=O)NCc1cccnc1,-,-,-,-,-,-
CC(NC(=O)C12CC3(C)CC(C)(CC(C)(C3)C1)C2)C(=O)O (stereo not given),-,-,-,-,-,-
O=C(Nc1cc(S(=O)(=O)N2CCCCC2)ccc1O)c1ccccc1NS(=O)(=O)c1ccc(F)c(F)c1,-,-,-,96,-,-
COc1ccc(Cl)cc1/C=C(\C#N)C(N)=O,-,-,-,-,-,-
O=C(CSc1ncnc2ccccc12)N1CCCC1,-,-,-,-,-,-
N#Cc1ccsc1NC(=O)CN1CCN(c2ccccc2O)CC1,-,-,-,99.1,-,-
SMILES,PHOSPHO1 block,HSF1 inh,HSF-1 act,ALR H2O2 inh,AI-2 QS mod,core dimer inh
CCCOc1ccc(C(=O)Nc2ccccc2[N+](=O)[O-])cc1,.,-,59,-,-,-
CN(C)CCCNc1cc(C(C)(C)C)nc2c(-c3ccccc3)cnn12,-,-,-,99,-,-
O=c1n(CCCN2CCN(c3cccc(Cl)c3)CC2)nc2ccccn12,-,-,-,93,-,-
CN1N=C2c3ccccc3CCCC2C1c1ccc(F)cc1 (stereo not given),-,-,-,-,-,-
C/C(=N\Nc1ccc(F)cc1F)c1ccc(N2CCOCC2)cc1,-,-,-,-,-,-
Cc1ccc(N2CC(C)Cn3c2nc2c3c(=O)[nH]c(=O)n2C)cc1 (stereo not given),-,-,-,.,-,.
CCCS(=O)(=O)N1CCN=C1SCc1ccc(F)cc1,-,-,-,92,-,-
N#CCC(=O)Nc1ccc(C(=O)NCc2cccc(Cl)c2)cc1,-,-,-,98,-,-
COc1ccc(CC(=O)N2CCN(c3ccc(C4=NNC(=O)CC4C)cc3)CC2)cc1 (stereo not given),-,-,-,88,-,-
CC(C)c1ccc2c(c1)C1(NN=C(c3ccccc3)S1)C(=O)N2 (stereo not given),-,-,-,-,-90.7,-
Cc1ccc2oc(=O)c(/C=C(\O)c3cccs3)nc2c1,-,-,119,-,-,-
Cc1cccc(C)c1-n1c(C)cc(/C=C2\NC(=O)NC2=O)c1C,-,-51.9,-,-,-,-
COc1ccc(CCC(=O)NC2CCCc3ccccc32)cc1OC (stereo not given),-,-,-,-,-,-
CSc1cccc(NC(=O)c2ccco2)c1,-,-,?,97.8,-,-
COc1cccc(NC(=O)c2ccccc2-c2ccccc2C(=O)O)c1,-,-,-,-,-,-
COc1ccc(N=c2sc3ccccc3n2C)cc1,-,-,55,98,-,-
COCCn1c(=O)[nH]c(=O)c2c1nc(-c1cc(Br)c3c(c1)OCO3)n2Cc1ccccc1,-,-,59,-,-,-
COc1ccc(S(=O)(=O)CCC(=O)N2CCN(c3ccc(C(C)=O)cc3)CC2)cc1,-,-,-,-,-,-
C/C(=N\Nc1ccc(Cl)cc1)c1ccncc1,-,-,-,99.2,-,-
CCOC(=O)C[C@H]1c2cc(F)ccc2S(=O)(=O)N1c1ccccc1,.,-,-,-,-,-
CC1=C(C(=O)Nc2cccc(C(=O)NC3CCCC(C)C3C)c2)SCCO1 (stereo not given),-,-,-,-,-,-
COc1cc(C2CC(c3cccs3)=NN2C(=O)CCl)ccc1OC(F)F (stereo not given),-,-67,-,-,-,-
COc1nc(-c2ccccc2Cl)ccc1C#N,-,-,-,98,-,-
Cc1ccc(Nc2nc(NCCCN3CCOCC3)nc(N)c2[N+](=O)[O-])cc1C,-,-,-,.,-,-
Cc1ccc(C(=O)CSc2nnc3n2CCCCC3)s1,.,.,.,-,.,.
O=C(CSc1nc2ccccc2c(=O)[nH]1)NCc1ccc(Cl)cc1,-,-,-,-,-,-
Cc1cc(C)n(CC(O)COc2c(C)cccc2C)n1 (stereo not given),-,-,-,-,-,-
COc1ccc(/C=N/NC(=O)c2nc(-c3ccccc3)n(-c3ccccc3)n2)cc1OC,-,-,-,-,-,-
